# Results: ChEMBL document CHEMBL1122348, “(E)-3-(4-Oxo-4H-quinazolin-3-yl)-2-propenoic acids, a new series of antiallergy agents” (1983)
# Active and inactive are the calls of the source. No cut-off for these calls is given here.
# Key:
# Rattus norvegicus [1] = experiment: Anti-allergy activity test in rat passive cutaneous anaphylaxis (PCA) test at 16 mg/kg administered intraperitoneally; assay type: functional; settings: ip, route intraperitoneal
# Method in brief: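 Rats given the compound intraperitoneally at 16 mg/kg in the passive cutaneous anaphylaxis model. The read-out is percent inhibition of the cutaneous anaphylactic response, and some entries carry p values.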
# Rattus norvegicus [2] = experiment: Tested for antiallergy activity in rat passive cutaneous anaphylaxis (PCA) test at 32 mg/kg administered perorally; assay type: functional; settings: route oral
# Rattus norvegicus [3] = experiment: Tested for antiallergy activity in rat passive cutaneous anaphylaxis (PCA) test at 32 mg/kg administered perorally; 30 minute pretreatment time; assay type: functional; settings: route oral
# Rattus norvegicus [4] = experiment: Tested for antiallergy activity in rat passive cutaneous anaphylaxis (PCA) test at 32 mg/kg administered perorally; pretreatment time is 30 min; assay type: functional; settings: route oral
# Rattus norvegicus [5] = experiment: Inhibitory dose administered perorally against anaphylactic bronchospasm in passively sensitized rats; assay type: functional; settings: Bronchiole, po, read-out: ID50
# Rattus norvegicus [6] = experiment: Tested for antiallergy activity in rat passive cutaneous anaphylaxis (PCA) test at 32 mg/kg administered perorally; In active; assay type: functional, organism-based; parameters: dose 32 mg/kg
# Rattus norvegicus [7] = experiment: Percentage inhibition at 8 mg/kg administered intraperitoneally in rat passive cutaneous anaphylaxis (PCA) test, p<0.001; assay type: functional; settings: ip, route intraperitoneal
# Rattus norvegicus [8] = experiment: Tested for antiallergy activity in rat passive cutaneous anaphylaxis (PCA) test at 32 mg/kg administered perorally; 10 min pretreatment time; assay type: functional; settings: route oral
SMILES,inhibition in vivo at 16 mg/kg (Rattus norvegicus [1]),inhibition in vivo at 32 mg/kg (Rattus norvegicus [2]),further results
COC(=O)/C=C/n1cnc2ccc(OC(C)C)cc2c1=O,46%,,
COc1ccc2ncn(/C=C/C(=O)O)c(=O)c2c1,49%,23%,
COc1cc(OC)c2ncn(/C=C/C(=O)O)c(=O)c2c1,81%,,inhibition in vivo at 32 mg/kg (Rattus norvegicus [3]): 31%
COc1cccc2c(=O)n(/C=C/C(=O)O)cnc12,82%,,inhibition in vivo at 32 mg/kg (Rattus norvegicus [4]): 45%
CS(=O)(=O)c1ccc2ncn(/C=C/C(=O)O)c(=O)c2c1,70%,,
Cc1cc(C)c2ncn(/C=C/C(=O)O)c(=O)c2c1,82%,70%,
O=C(O)/C=C/n1cnc2ccc(OCCO)cc2c1=O,67%,80%,
O=C(O)/C=C/n1cnc2ccc(Cl)cc2c1=O,79%,49%,
O=C(O)/C=C/n1cnc2ccc(O)cc2c1=O,56%,,
COc1cc2ncn(/C=C/C(=O)O)c(=O)c2cc1OC,88%,,
CC(C)Oc1ccc2ncn(/C=C/C(=O)O)c(=O)c2c1,87%,70%,
CC(C)c1ccc2ncn(/C=C/C(=O)O)c(=O)c2c1,100%,89%,ED50 (Rattus norvegicus [5]): 0.05 mg/kg
CCN(CC)CCOc1ccc2ncn(/C=C/C(=O)O)c(=O)c2c1,16%,,inhibition (Rattus norvegicus [6]): inactive
C[S+]([O-])c1ccc2ncn(/C=C/C(=O)O)c(=O)c2c1 (stereo not drawn),89%,48%,
CSc1ccc2ncn(/C(C)=C/C(=O)O)c(=O)c2c1,9%,,
COC(=O)/C=C/n1cnc2ccc(SC)cc2c1=O,39%,,
CSc1ccc2ncn(/C=C/C(=O)O)c(=O)c2c1 [TIACRILAST],87%,75%,ED50 (Rattus norvegicus [5]): 0.02 mg/kg
CSc1ccc2ncn(CCC(=O)O)c(=O)c2c1,14%,,
O=C(O)/C=C/n1cnc2ccccc2c1=O,,55%,
CSc1ccc2c(c1)C(=O)N(/C=C/C(=O)O)CN2,53%,,
CC(C)Sc1ccc2ncn(/C=C/C(=O)O)c(=O)c2c1,59%,56%,
Cc1nc2ccc(C3CC3)cc2c(=O)n1/C=C/C(=O)O,39%,,
CSc1ccc2ncn(/C=C\C(=O)O)c(=O)c2c1,11%,,
CC(C)c1cc(C(C)C)c2ncn(/C=C/C(=O)O)c(=O)c2c1,70%,91%,
O=C(O)c1cc(=O)c2c(OCC(O)COc3cccc4oc(C(=O)O)cc(=O)c34)cccc2o1 [CROMOLYN SODIUM],,18%,inhibition in vivo at 8 mg/kg (Rattus norvegicus [7]): 46%
O=C(O)/C=C/n1cnc2ccc(C3CC3)cc2c1=O,100%,,inhibition in vivo at 32 mg/kg (Rattus norvegicus [8]): 81%
